Assays:
NCI-H460 [1] = experiment: Cytotoxicity against human H460 cells after 72 hrs by alamar blue assay; assay type: functional, cell-based; details: Homo sapiens, NCI-H460, 72 h
In short: (§1)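 Cells seeded at 4 × 10³ per well and grown 24 h. Compounds dissolved in DMSO and diluted in medium to final concentrations, then incubated 72 h at 37 °C, 5% CO₂. Viable cells read by AlamarBlue; IC₅₀ taken as the concentration giving 50% growth inhibition.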

Malme-3M = experiment: Cytotoxicity against human MALME-3M cells after 72 hrs by alamar blue assay; assay type: functional, cell-based; in short: as §1
A-375 = experiment: Cytotoxicity against human A375 cells after 72 hrs by alamar blue assay; assay type: functional, cell-based; details: A-375, 72 h; in short: as §1
[2] = Cytotoxicity against human MESSA cells after 72 hrs by alamar blue assay; assay type: functional, cell-based; details: MES-SA; in short: as §1
SK-MEL-2 = experiment: Cytotoxicity against human SK-MEL-2 cells after 72 hrs by alamar blue assay; assay type: functional, cell-based; details: SK-MEL-2, 72 h; in short: as §1
[3] = Ratio of IC90 for mouse bone marrow cell to IC90 for human bone marrow cell; assay type: ADME, cell-based; details: bone marrow cells
In short: (§2)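 CFU-GM colony assay in triplicate at 2 × 10⁴ cells per culture, using thawed normal human bone marrow or fresh mouse femoral marrow. Colonies were scored after 16-18 days. The IC50 or IC90 from each species gave the mouse/human ratio.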

[4] = Cytotoxicity against human bone marrow cell by CFU-GM assay; assay type: cell-based
[5] = Resistance ratio of IC50 for human H69AR cells overexpressing MRP1 after 72 hrs s to IC50 for human H69 cells after 72 hrs
[6] = Ratio of IC50 for mouse bone marrow cell to IC50 for human bone marrow cell; assay type: cell-based; details: bone marrow cells; in short: as §2
[7] = Resistance ratio of IC50 for human MES-SA/Dx5 cells overexpressing MDR1 after 72 hrs to IC50 for human MESSA cells after 72 hrs; assay type: functional
In short: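 Cytotoxicity compared in MDR1-overexpressing lines and their parental wild-type lines. 72 h exposure at 37 °C, viability by AlamarBlue, IC₅₀ at 50% growth inhibition. Resistance ratio = IC₅₀ in overexpressing line / IC₅₀ in parental line.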

NCI-H460 [8] = experiment: Ratio IC50 for human H460 cells after 72 hrs in presence of 40 mg/ml HSA to IC50 for human H460 cells after 72 hrs; assay type: functional
In short: (§3)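 H460 cells seeded at 4 × 10³ per well and grown 24 h. Compounds then cocultured with cells for 72 h at 37 °C, with or without 40 mg/mL human serum albumin. Viability read by AlamarBlue; IC₅₀ = 50% growth inhibition. Ratio compares the IC₅₀ with HSA to the IC₅₀ without.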

LNCaP = experiment: Cytotoxicity against human LNCAP cells after 72 hrs by alamar blue assay; assay type: functional, cell-based; in short: as §1
NCI-H460 [9] = experiment: Cytotoxicity against human H460 cells after 72 hrs by alamar blue assay in presence of 40 mg/ml HSA; assay type: functional, cell-based; details: NCI-H460, 72 h; in short: as §3
IGROV-1 = experiment: Cytotoxicity against human IGROV1 cells after 72 hrs by alamar blue assay; assay type: functional, cell-based; details: IGROV-1, 72 h; in short: as §1
PC-3 = experiment: Cytotoxicity against human PC3 cells after 72 hrs by alamar blue assay; assay type: functional, cell-based; details: PC-3, 72 h; in short: as §1
HT-29 = experiment: Cytotoxicity against human HT-29 cells after 72 hrs by alamar blue assay; assay type: functional, cell-based; details: HT-29, 72 h; in short: as §1
H69AR = experiment: Cytotoxicity against human H69AR cells overexpressing MRP1 after 72 hrs by alamar blue assay
NCI-H69 = experiment: Cytotoxicity against human H69 cells after 72 hrs by alamar blue assay; assay type: functional, cell-based; details: NCI-H69, 72 h; in short: as §1
[10] = Cytotoxicity against mouse bone marrow cell by CFU-GM assay; assay type: cell-based
In short: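 CFU-GM colony assay on normal human bone marrow (thawed) or mouse femoral marrow (freshly extracted). Human colonies scored after 16-18 days. IC₅₀ taken from triplicate assays.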

DU-145 = experiment: Cytotoxicity against human DU145 cells after 72 hrs by alamar blue assay; assay type: functional, cell-based; details: DU-145, 72 h; in short: as §1
[11] = Cytotoxicity against human MES-SA/Dx5 cells overexpressing MDR1 after 72 hrs by alamar blue assay; assay type: functional, cell-based; details: MES-SA/Dx5, 72 h; in short: as §1

Work on `CC[C@@]1(O)C(=O)Nc2c1c(CO)c(=O)n1c2-c2nc3ccccc3cc2C1` yielded an IC50 (NCI-H460 [1]) of 7700 nM.
With `CCc1c2c(nc3ccc(OC(=O)N4CCC(N5CCCCC5)CC4)cc13)-c1cc3c(c(=O)n1C2)COC(=O)[C@]3(O)CC` [IRINOTECAN] the IC50 (Malme-3M) was 200 nM, the IC50 (A-375) was 4 nM and the IC50 [2] was 10 nM. The IC50 (SK-MEL-2) was 100 nM, the selectivity ratio [3] was 100 and the IC50 (NCI-H460 [1]) was 15 nM. For the same compound, the IC50 ([4]; Homo sapiens, Bone marrow cell) was 1 nM, the IC90 ([4]; human, bone marrow cells) was 8 nM and the Ratio [5] was 11. The selectivity ratio [6] was 85, the Ratio [7] was 2 and the Ratio (NCI-H460 [8]) was 2. It also gave an IC50 (LNCaP) of 9 nM, an IC50 (NCI-H460 [9]) of 27 nM and an IC50 (IGROV-1) of 30 nM. The IC50 (PC-3) was 4 nM, the IC50 (HT-29) was 220 nM and the IC50 (H69AR) was 250 nM. For the same compound, the IC50 (NCI-H69) was 22 nM, the IC50 [10] was 110 nM and the IC50 (DU-145) was 200 nM. It also gave an IC50 [11] of 22 nM.
For `CCc1c2c(nc3ccccc13)-c1c([N+](=O)[O-])c3c(c(=O)n1C2)COC(=O)[C@]3(O)CC`, the IC50 (NCI-H460 [1]) was 4600 nM.
`CC[C@@]1(O)C(=O)OCc2c1c([N+](=O)[O-])c1n(c2=O)Cc2cc3ccccc3nc2-1` showed an IC50 (NCI-H460 [1]) of 3000 nM.
